hERG rescue = hERG (human) protection from proarrhythmic block | CHO-hERG, FluxOR thallium flux, dofetilide IC70 present | activation (rescue from dofetilide block), less the hit threshold, % at 10 µM | actives 0.51% (n = 310,000);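 active means activation above the mean of controls blocked by dofetilide plus 5 SD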;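 further: thallium influx through hERG after potassium depolarization seen as dye fluorescence rise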
KCNQ1 block = blocks the human KCNQ1 potassium channel; P51787; CHO-K1 KCNQ1, FluxOR thallium flux fluorescence; active compounds read high; B-score at 10 µM; actives 1.3% (n = 310,000); AID 2642;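 active means compounds whose thallium flux B-score, printed positive for inhibition, exceeds three library SD while starting fluorescence stays within three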;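 further: channel opened by potassium depolarization with thallium stimulus after 20 min compound exposure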
Target sequence (P51787 whole entry, looked up): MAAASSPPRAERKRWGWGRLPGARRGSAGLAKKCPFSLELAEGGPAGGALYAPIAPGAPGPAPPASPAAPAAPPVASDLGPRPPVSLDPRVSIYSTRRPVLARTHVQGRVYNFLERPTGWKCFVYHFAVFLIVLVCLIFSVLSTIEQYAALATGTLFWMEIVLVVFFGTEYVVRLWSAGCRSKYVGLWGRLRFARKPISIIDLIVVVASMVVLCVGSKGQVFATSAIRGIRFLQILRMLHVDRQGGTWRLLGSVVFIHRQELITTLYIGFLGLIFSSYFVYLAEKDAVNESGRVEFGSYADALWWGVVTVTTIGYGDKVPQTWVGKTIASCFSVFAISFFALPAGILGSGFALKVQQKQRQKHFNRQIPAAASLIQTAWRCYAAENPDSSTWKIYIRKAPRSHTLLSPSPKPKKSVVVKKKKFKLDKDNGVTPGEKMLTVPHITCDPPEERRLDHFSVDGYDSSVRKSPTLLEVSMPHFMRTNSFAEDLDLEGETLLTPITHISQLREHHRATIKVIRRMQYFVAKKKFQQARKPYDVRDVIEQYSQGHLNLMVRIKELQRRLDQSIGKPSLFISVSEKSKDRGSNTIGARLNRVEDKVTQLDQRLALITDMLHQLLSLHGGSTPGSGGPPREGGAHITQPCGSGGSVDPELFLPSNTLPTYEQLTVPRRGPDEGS
KCNK3 block = human KCNK3 channel inhibition, primary screen; O14649; CHO-KCNK3 thallium flux, FluxOR fluorescence; active compounds read low; B-score at 10 µM; actives 0.84% (n = 340,000);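 active means B-score under library mean minus 4 SD, starting fluorescence ratio at most library mean plus 5 SD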;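 further: more negative B-score means stronger inhibition of thallium flux through KCNK3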
KCNQ1 pot = human KCNQ1 channel potentiation or activation; CHO-K1 KCNQ1, thallium flux FluxOR fluorescence; active compounds read high; B-score at 10 µM; P51787; actives 0.35% (n = 310,000);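 active means fluorescence ratio B-score, a plate-corrected score, at least three library SD, with initial intensity B-score within 5 SD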
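Material: CHO-K1 cells stably expressing KCNQ1. Medium: assay buffer for compound exposure, DMSO matched across wells. Reagent: K+/Tl+ depolarizing stimulus. Compound dosing: single-concentration screen. Times: 37 °C overnight plating, 90-min dark dye load, 20-min compound pretreatment. Technique: FluxOR Tl+ flux fluorescence.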
KCNK9 inh = human KCNK9 channel inhibition. AID 488922. HEK293 KCNK9, FluxOR thallium flux fluorescence; active compounds read low. B-score at 10 µM. actives 1.2% (n = 310,000);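 active means ratio B-score over 3 SD below the library mean, with starting fluorescence within 5 SD of its mean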;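 further: negative B-score means less thallium flux so channel inhibition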
Kir21 block = blocks the mouse Kir2.1 inward-rectifier potassium channel. P35561. HEK293-Kir2.1, FluxOR thallium flux fluorescence; active compounds read low. B-score at 10 µM. actives 0.85% (n = 310,000). AID 1672;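 active means fluorescence ratio B-score at or below minus 3 SD of library scores, with starting-brightness B-score within 2 SD, cut at about -4.2 in these data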;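 further: channel flux triggered by added potassium and thallium sulfate stimulus; B-score of peak minus minimum fluorescence over baseline after thallium stimulus; more negative B-score means stronger Kir2.1 block with less thallium influx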
KCNK9 block conf = confirmation of human KCNK9 potassium channel inhibitors; shares compounds with KCNK9 inh; inhibition, % at 10 µM; actives 43% (n = 4,900); HEK293 KCNK9 cells, FluxOR thallium flux fluorescence; AID 492992;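 active means thallium signal inhibited by more than 5 SD of the compound-free buffer control wells, on both duplicate plates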
Kir2-1 spec = tests whether KCNK9 modulators also affect mouse Kir2.1; shares compounds with KCNK9 inh; Kir2.1 cells, FluxOR thallium flux fluorescence; inhibition, % at 10 µM; actives 4% (n = 4,900);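 active means thallium signal drop more than 5 SD beyond the mean of the no-compound control wells, seen in both duplicate plates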;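 further: signal is fluorescence rise after thallium addition divided by baseline fluorescence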
KCNK9 uninduced = non-induced cell nonspecific activity of KCNK9 modulators | shares compounds with KCNK9 inh | non-induced KCNK9-HEK293, FluxOR thallium flux | inhibition, % at 10 µM | actives 40% (n = 4,900) | AID 492997;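 active means thallium signal drop beyond 5 SD of the untreated control mean, on both duplicate plates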
Each line names hits and unclear results; the compound was inactive in the other large screens (follow-up assays come after a bar, where shown). An excerpt weighted towards active compounds, which were near 3.8% of everything screened.

Cc1cc2nc(-c3ccc4c(c3)CCC4)ccn2n1	none | KCNK9 block conf inactive | Kir2-1 spec inactive | KCNK9 uninduced inactive
CC(Oc1ccc(Cl)cc1)C(=O)N(C)CC(=O)Nc1ccc(N2CCOCC2)cc1 (centres undefined)	none
CCCC(=NCCc1c(C)[nH]c2ccccc12)C1=C(O)CC(c2ccccc2)CC1=O (centres undefined)	none | KCNK9 block conf inactive | Kir2-1 spec inactive | KCNK9 uninduced inactive
CCOC(=O)C1(CCOc2ccccc2)CCN(Cc2cccn2-c2ncccn2)CC1	none | KCNK9 block conf inactive | Kir2-1 spec inactive | KCNK9 uninduced inactive
Cc1cc(C)c(NC(=O)c2cccc3c2C(=O)N(C2CCCCC2)C3)c(C)c1	KCNK9 inh -12 | KCNK9 block conf inactive | Kir2-1 spec inactive | KCNK9 uninduced 52%
CCOC(=O)C1CCN(c2c([N+](=O)[O-])c(C(Cl)Cl)nn2-c2ccccc2)CC1	none | KCNK9 block conf inactive | Kir2-1 spec inactive | KCNK9 uninduced inactive
O=C(CCNc1cc(Cl)cc(Cl)c1)c1cccs1	KCNK9 inh -8.7 | KCNK9 block conf inactive | Kir2-1 spec inactive | KCNK9 uninduced 38%
CCC(C)(C)n1nnnc1C(c1cccs1)N1CCc2ccccc21 (centres undefined)	KCNK9 inh -9.17 | KCNK9 block conf 51.0% | Kir2-1 spec inactive | KCNK9 uninduced 35.5%
C[C@H](NC(=O)c1ccc(Cl)cc1)C(=O)NNC(=O)c1cccs1	none (no result: hERG rescue, KCNQ1 block, KCNQ1 pot, KCNK9 inh, Kir21 block)
O=C(c1ccccc1)C1Oc2ccccc2C2CC(c3cccs3)=NN12 (centres undefined)	none
CCC(C)(C)n1nnnc1C(c1cccnc1)N1CCN(c2cccc(C(F)(F)F)c2)CC1 (centres undefined)	KCNK9 inh -11 | KCNK9 block conf 32% | Kir2-1 spec inactive | KCNK9 uninduced inactive
CN1CCCC(CC2Oc3ccccc3Sc3ccccc32)C1 (centres undefined)	none
O=C(NCc1ccccc1)c1onc(CSc2ccccc2)c1C(=O)NCc1ccccc1	none | KCNK9 block conf inactive | Kir2-1 spec inactive | KCNK9 uninduced inactive
N#CCC(=O)N/N=C/c1cc(Br)ccc1OCc1cccc2ccccc12	KCNK9 inh -10 | KCNK9 block conf 47% | Kir2-1 spec inactive | KCNK9 uninduced 26%
O=C(Nc1ccccc1)/C(=C/c1ccc(F)cc1)NC(=O)c1ccco1	none
Cc1onc(-c2ccccc2Cl)c1C(=O)Nc1cccc2cccnc12	KCNQ1 block 6, KCNK9 inh -13 | KCNK9 block conf 47% | Kir2-1 spec inactive | KCNK9 uninduced 45%
Cc1ccc(N(Cc2ccc([N+](=O)[O-])cc2)C(=O)c2ccco2)cc1C	KCNK9 inh -13 | KCNK9 block conf 56% | Kir2-1 spec inactive | KCNK9 uninduced 42%
CC(=O)N1N=C(c2ccccc2)OC1(C)CC(=O)Nc1ccccc1 (centres undefined)	none
Cc1cc(C(=O)Nc2ccccc2C(=O)O)ccc1NC(=O)COc1cccc(C)c1C	none
Cc1ccccc1NC(=O)CSc1cn[nH]n1	none
NCc1ccccc1COc1ccccc1	none
CCOc1ccc(NC(=O)c2cccc(OC(=S)N3CCC(C)CC3)c2)cc1	none
CC(=O)OCCCN(C)CC/C=C1/c2ccccc2CSc2ccccc21	none | KCNK9 block conf inactive | Kir2-1 spec inactive | KCNK9 uninduced inactive
COc1cccc(NC(=O)c2sc3nc(N4CCOCC4)c4c(c3c2N)CCCC4)c1	KCNK9 inh -11 | KCNK9 block conf inactive | Kir2-1 spec inactive | KCNK9 uninduced inactive
O=c1c2cn(Cc3ccc(F)cc3)c3ccc(F)cc3c-2nn1Cc1ccc(F)cc1	none
O=C(O)/C(=C\c1ccc(-c2ccccc2[N+](=O)[O-])o1)c1ccccc1	none
CCCC(=O)NC(Nc1cccc(C(F)(F)F)c1)C(Cl)(Cl)Cl (centres undefined)	KCNQ1 block 8, KCNK9 inh -8.76 | KCNK9 block conf 32.0% | Kir2-1 spec inactive | KCNK9 uninduced 26.5%
O=C(OCC(=O)N1CCCc2ccccc21)c1cnc(Cl)c(Cl)c1	none | KCNK9 block conf inactive | Kir2-1 spec inactive | KCNK9 uninduced inactive
COc1ccc(-c2cc(-c3nnc(-c4ccncc4)o3)c3ccccc3n2)cc1	none
O=C(NCCO)c1nc(C(=O)c2ccc(Cl)cc2)c2ccccc2n1	none (no result: hERG rescue, KCNQ1 block, KCNQ1 pot, KCNK9 inh, Kir21 block)
CCOC(=O)CN1NC2(CCC(C)CC2)NC1=S (centres undefined)	none
COc1ccc(/C=C/C(=O)C2CC2)cc1COc1c(C)cccc1C	KCNQ1 block 8, KCNK9 inh -11 | KCNK9 block conf 48% | Kir2-1 spec inactive | KCNK9 uninduced inactive
COc1ccc(CC(=O)Nc2nc(-c3ccc(F)c(F)c3)cs2)cc1	none
CCC(C)n1c(SCC(=O)NC(=O)Nc2ccc3c(c2)OCCO3)nc2ccccc2c1=O (centres undefined)	KCNK3 block -8.7, KCNK9 inh -15 | KCNK9 block conf 50% | Kir2-1 spec inactive | KCNK9 uninduced 30%
Cc1ccc(-c2csc3ncnc(NCCC(=O)O)c23)cc1C	none
COC(C(=O)Nc1ccnn1C1CCN(Cc2cccc(C)n2)CC1)c1ccccc1 (centres undefined)	none
CC(C(=O)N(C)c1ccccc1)N1CCN(C(=O)c2ccccc2)CC1 (centres undefined)	none
O=C(OC1C2CCC1C1CN(CCc3ccccc3)CC12)c1ccccc1 (centres undefined)	none | KCNK9 block conf inactive | Kir2-1 spec inactive | KCNK9 uninduced inactive
COc1cc(NC(=O)CSc2nc3c(C)ccc(C)c3cc2C)c(C(=O)O)cc1OC	none
Cc1ccc(-n2cccn2)c(CN2CCCC(CNC(=O)c3ccc(F)cc3)C2)c1 (centres undefined)	none
CCOc1ccc(C2=C(C=C(C#N)C#N)C(c3ccccc3)c3ccccc3O2)cc1 (centres undefined)	KCNK9 inh -11 | KCNK9 block conf 50% | Kir2-1 spec inactive | KCNK9 uninduced 24%
CCOC(=O)CCSc1nc2c(c(C(F)(F)F)c1C#N)CCC2	none | KCNK9 block conf inactive | Kir2-1 spec inactive | KCNK9 uninduced inactive
c1ccc(Oc2nc(N3CCOCC3)nc(N3CCOCC3)n2)cc1	none
CCOc1ccccc1NC(=O)COC(=O)c1cccc(-c2ccc(OC(C)=O)cc2)c1	KCNK9 inh -10 | KCNK9 block conf inactive | Kir2-1 spec inactive | KCNK9 uninduced 32%
CC(OC(=O)c1nccnc1N)C(=O)Nc1ccc(S(=O)(=O)N2CCCC2)cc1 (centres undefined)	none
CCC(=O)c1ccc(OCC(=O)OCC(=O)Nc2cccc(S(=O)(=O)N3CCCC3)c2)cc1	none (no result: hERG rescue, KCNQ1 block, KCNQ1 pot, KCNK9 inh, Kir21 block)
CCCCNC(=O)c1sc(=S)n2c1[nH]c(=O)c1ccccc12	none
Cn1c(CN2CCCC(C(=O)c3ccc4c(c3)OCO4)C2)nc2ccccc21 (centres undefined)	none | KCNK9 block conf inactive | Kir2-1 spec inactive | KCNK9 uninduced inactive
